The source of these data is ChEMBL document CHEMBL1687814, “Testing nucleoside analogues as inhibitors of Bacillus anthracis spore germination in vitro and in macrophage cell culture” (Antimicrob Agents Chemother, 2010).

Series [1] has as its system Bacillus anthracis. Kind of series: Antibacterial activity against Bacillus anthracis Sterne 34F2 infected in mouse J774A.1 cells assessed as protection against bacteria-induced cytotoxicity using propidium iodide staining after 3 hrs measured every hours for up to 7 hrs. The format is functional, organism-based.
Series [2] has as its system Bacillus anthracis. In words: Inhibition of inosine/L-alanine-induced Bacillus anthracis Sterne 34F2 spore germination pretreated for 15 mins before inosine/L-alanine challenge. The format is functional, organism-based.
The test system of series [3] is J774.A1. In words: Cytotoxicity against mouse J774A1 cells. The format is cell-based. The procedure, abridged: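 Uninfected J774A.1 macrophages, seeded at 8 × 10^5 cells/ml in serum-free DMEM, were given analogues at various final concentrations. Necrosis was assessed by 20 μM propidium iodide fluorescence at 617 nm, in parallel with the infected wells.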
Series [4] concerns Bacillus anthracis. Kind of series: Activation of Bacillus anthracis Sterne 34F2 spore germination after 1 hr. It is filed as functional, organism-based.
Series [5] is described as follows: Increase of Bacillus anthracis Sterne 34F2-induced cytotoxicity in mouse J774A.1 cells using propidium iodide staining measured after 5 hrs infection. As to conditions: bacillus anthracis str. sterne. The format is cell-based.
The subject of series [6] is Bacillus anthracis. In words: Ratio of IC50 for inosine/L-alanine-induced Bacillus anthracis Sterne 34F2 spore germination to IC50 for Bacillus anthracis Sterne 34F2 infected in mouse J774A.1 cells assessed as protection against bacteria-induced cytotoxicity. The format is functional.
The mark [7] stands for this setting: Bacillus anthracis, Sterne 34F2, read-out: IC50.

Activity calls are given as the source filed them. The rule behind the calls is not given here.

As to `Nc1cc(S)nc(N)n1`, the IC50 result in series [1] and in series [2] was “Not Active” in each case. For the same compound, in series [3], the Activity entry is on record as “Non-toxic”. Moreover, the outcome in series [4] was inactive.
Regarding `CN(Cc1ccccc1)c1ncnc2c1ncn2[C@@H]1O[C@H](CO)[C@@H](O)[C@H]1O`, the values for the IC50 result in series [1] and in series [2] (setting [7]) were “Not Active” and 120 µM, respectively. Besides, the Activity entry in series [5] is recorded as “Toxic”; in series [3], “Non-toxic”.
`O=C(Nc1ncnc2c1ncn2[C@@H]1O[C@H](CO)[C@@H](O)[C@H]1O)c1ccccc1`: the IC50 entry in series [1] is “Not Active”; in series [2] (setting [7]), 1140 µM. The values for the Activity entry in series [5] and in series [3] were “Toxic” and “Non-toxic”, respectively.
On to `Nc1ncnc2c1nc(N)n2[C@@H]1O[C@H](CO)[C@@H](O)[C@H]1O`, for which the IC50 entry in series [1] and in series [2] was “Not Active” each time. Further, the Activity entry in series [3] is “Non-toxic”. Moreover, in series [4], the outcome was inactive.
Regarding `Sc1ccccn1` [2-MERCAPTOPYRIDINE], the IC50 result in series [1] and in series [2] was “Not Active” each time. The Activity result in series [3] is given as “Non-toxic”. Moreover, in series [4], the result was inactive.
As for `Sc1ncccn1` [2-MERCAPTOPYRIMIDINE], the IC50 result in series [1] and in series [2] was “Not Active” in each case. Besides, in series [3], the Activity result is “Non-toxic”. For the same compound, the result in series [4] was inactive.
Consider `Sc1ccncc1` [4-MERCAPTOPYRIDINE], for which the IC50 result in series [1] and in series [2] was “Not Active” in each case. In addition, the Activity result in series [3] is given as “Non-toxic”. For the same compound, the result in series [4] was inactive.
`Nc1nc2c(nc(O)n2[C@@H]2O[C@H](CO)[C@@H](O)[C@H]2O)c(=O)[nH]1` [8-HYDROXYGUANOSINE]: the IC50 result in series [1] and in series [2] was “Not Active” throughout. Further, the Activity result in series [5] is listed as “Toxic”; in series [3], “Non-toxic”.
With `Nc1nc2c(ncn2[C@@H]2O[C@H](CO)[C@@H](O)[C@H]2O)c(=S)[nH]1` [THIOGUANOSINE], the IC50 in series [1] (Bacillus anthracis, Sterne 34F2, J774.A1, read-out: IC50) turned out to be 4 µM; in series [2] (setting [7]), 1000 µM. In series [6], the “Ratio IC50” value came out at 300. Besides, the Activity entry in series [3] is on record as “Non-toxic”.
Turning to `O=c1cc[nH]c(=S)[nH]1` [THIOURACIL], the IC50 entry in series [1] and in series [2] was “Not Active” each time. In addition, in series [3], the Activity result is recorded as “Non-toxic”. For the same compound, the result in series [4] was inactive.

The term IC50 denotes the concentration at which inhibition is half-maximal.
